Compound activity as filed in PubChem.
This is one part of a sample in which hits are shown more often than they occur.
Myeloid diff MLP: induction of myeloid progenitor differentiation, primary screen, cell-based, flow cytometry, MLPCN library; ER-HoxA9 myeloid progenitors, lysozyme-GFP differentiation; AID 624256, 2012; 360,000 compounds, 1% hits; calls only at 10 µM;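 active means normalized GFP-positive differentiation at or above the plate's own cutoff, the solvent-only control mean plus 3 SD; inconclusive means no clear call, values can overlap the other calls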;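 further: cells exposed to compound for four days before flow analysis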
ABCB6 inh MLPCN: ABCB6 transporter inhibitors, primary screen, K562-ABCB6 cells, flow cytometry, MLPCN library. 360,000 compounds, 0.19% hits. AID 602162, 2011. fluorescence ratio to DMSO, % at 10 µM. K562-ABCB6 porphyrin accumulation, 1 h; hits give low values. ATP-binding cassette sub-family B member 6 (Homo sapiens), Q9NP58;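 active means fluorescence ratio to DMSO below 75%, the collection mean minus 3 SD; inconclusive means too few cells collected in the well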;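 further: signal is porphyrin accumulated inside mitochondria; 100% equals median channel fluorescence of DMSO control wells; lower ratio means ABCB6 inhibition with less porphyrin fluorescence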
Target sequence (Q9NP58 whole entry, looked up): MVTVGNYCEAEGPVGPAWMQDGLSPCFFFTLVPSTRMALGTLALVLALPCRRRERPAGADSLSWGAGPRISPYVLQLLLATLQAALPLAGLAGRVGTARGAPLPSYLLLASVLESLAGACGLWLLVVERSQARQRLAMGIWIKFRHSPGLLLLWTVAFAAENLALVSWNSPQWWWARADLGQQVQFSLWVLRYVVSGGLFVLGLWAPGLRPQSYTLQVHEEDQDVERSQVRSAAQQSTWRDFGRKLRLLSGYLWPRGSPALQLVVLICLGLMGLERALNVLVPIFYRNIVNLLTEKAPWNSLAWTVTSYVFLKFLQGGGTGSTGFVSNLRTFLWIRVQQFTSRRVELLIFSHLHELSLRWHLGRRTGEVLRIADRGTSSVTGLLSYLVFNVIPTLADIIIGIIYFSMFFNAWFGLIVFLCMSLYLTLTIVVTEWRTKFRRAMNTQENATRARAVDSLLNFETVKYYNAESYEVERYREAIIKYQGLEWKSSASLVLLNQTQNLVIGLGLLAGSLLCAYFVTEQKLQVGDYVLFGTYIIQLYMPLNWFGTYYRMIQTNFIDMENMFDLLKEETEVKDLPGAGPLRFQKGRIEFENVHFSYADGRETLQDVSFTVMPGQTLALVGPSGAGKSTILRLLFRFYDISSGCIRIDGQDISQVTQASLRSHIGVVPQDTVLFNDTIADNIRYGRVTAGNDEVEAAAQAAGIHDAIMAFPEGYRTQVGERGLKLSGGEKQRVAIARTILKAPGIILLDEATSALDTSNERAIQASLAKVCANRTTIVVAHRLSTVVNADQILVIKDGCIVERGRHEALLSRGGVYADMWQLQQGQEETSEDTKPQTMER
XiGFP reactiv: activators of inactive X chromosome reactivation, primary screen, imaging, XiGFP fibroblasts, GFP high-content imaging, set 2 | XiGFP mouse fibroblasts, % GFP-positive cells imaging, 3 d; cells co-treated with 5-aza-dC sensitizer; scaled so ellipticine positive control = 100% | activation, % at 7.58 µM | 360,000 compounds, 0.055% hits;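 active means mean normalized replicate activation at least 10% and every replicate at or above 10%; inconclusive means only one of the two criteria met; inactive means mean below 10% and not all replicates reach 10%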;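 further: 0% = median of on-plate neutral control wells and 100% = ellipticine 6 µM median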
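assay system = SV40-immortalized XiGFP fibroblast cells, line 68-5-11 | buffer or medium = DMEM plus 5-aza-dC sensitizer | doses = single-point pinned compound dosing | times = 3-day compound exposure, then 15 min fixation at room temperature | benchmarks = positive control ellipticine, 6 µM final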
ABCB6 inh CP1: ABCB6 transporter inhibitors, confirmation, K562-ABCB6 cells, flow cytometry, cherry pick 1. shares compounds with ABCB6 inh MLPCN. K562-ABCB6 porphyrin accumulation, 1 h; hits give low values. ratio response (% of DMSO), % at 10 µM. 700 tested, under 10 active. AID 602430, 2012;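 active means repeat-averaged ratio response below 75% of DMSO, the collection mean minus 3 SD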;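 further: median porphyrin fluorescence at 575 nm with 488 nm excitation from mitochondria; lower ratio means less porphyrin signal so ABCB6 inhibition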
K562 vector FC: empty-vector K562 compound effect – cell-based, flow cytometry, cherry pick set 2, counter-screen for ABCB6 inhibitor project, dose response; 25 tested, under 10 active; shares compounds with ABCB6 inh MLPCN; percent response (fluorescence), % at 100 µM; K562 empty-vector cells, flow cytometry fluorescence, 1 h; AID 624484, 2012;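 active means compounds whose half-maximal effective concentration is below 100 µM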
Starred values were filed as active, the others as inactive; i = inactive; ? = inconclusive; . = no result shown.

SMILES	Myeloid diff MLP	ABCB6 inh MLPCN	XiGFP reactiv	ABCB6 inh CP1	others
Cc1cc(C)cc(CC(=O)N2CCC2(C)C(=O)NS(=O)(=O)c2cccc(OC(F)F)c2)c1 (stereo not given)	i	95	0	99
COc1ccc(NC(=O)CSc2nnc(-c3ccccn3)n2N)c(OC)c1	i	73*	.	102
CCCN1CCC(NC(=S)Nc2ccc([N+](=O)[O-])cc2)CC1	i	103	0	.
COC(=O)[C@@H](NC(=O)Nc1ccc(S(N)(=O)=O)cc1)C(C)C	i	71*	0	103
CCC(C)NC(=S)Nc1ccc2nc(N3CCOCC3)cc(C)c2c1 (stereo not given)	i	97	0	.
COc1ccc(S(=O)(=O)N(Cc2nc3ccccc3c(=O)[nH]2)C2CCCC2)cc1	i	68*	.	101
CCN1CCN(c2ccc(S(=O)(=O)N3CCCCC3)cc2NC(=O)/C=C/c2ccc(F)cc2)CC1	i	104	0	.
COc1ccc(OCC(O)Cn2c(=N)n(Cc3ccccc3)c3ccccc32)cc1 (stereo not given)	i	96	.	.
COc1ccc(NC(=O)c2nc(S(=O)(=O)Cc3cccc(C)c3)ncc2Cl)c(OC)c1	?	151	0	.	K562 vector FC=271
N#CCCSCc1ccc(C(=O)O)o1	i	68*	.	99
CNc1ccccc1C(C)(C)c1cc(-c2cccc([N+](=O)[O-])c2)no1	i	134	0	.
COc1ccc(N2CCN(C(CNC(=O)c3ccc4c(c3)OCO4)c3ccco3)CC2)cc1 (stereo not given)	i	101	29*	.
COc1cc2[nH]c(=S)nc(NC3CCCCCC3)c2cc1OC	i	73*	0	99
COc1cc2c(cc1OC)C1(Nc3c-2c(-c2ccccc2)nn3-c2ccccc2)C(=O)Nc2ccccc21 (stereo not given)	i	123	.	.
C[C@H](CO)N1C[C@H](C)[C@@H](CN(C)C)Oc2ccc(NC(=O)CCCN(C)C)cc2C1=O	.	.	2	.
CCCNC(=O)[C@H]1[C@H](CO)[C@H]2Cn3c(ccc(-c4ccccc4F)c3=O)[C@H]2N1C	.	.	0	.
CS(=O)(=O)N1[C@H](C#N)[C@H](c2ccccc2)[C@H]1CO	.	.	0	.
CN(C)c1ccc(C(CNS(=O)(=O)c2ccc(F)cc2)c2c[nH]c3ccccc23)cc1 (stereo not given)	i	104	0	.
Cc1ccc(S(=O)(=O)N2C[C@H](O)COC[C@H]3O[C@@H](CC(=O)NCCN4CCCCC4)CC[C@@H]32)cc1	.	.	0	.
CSc1ccccc1C(=O)C1CCCN(C(=O)NC(C)C)C1 (stereo not given)	i	92	1	.
O=C1N=C(N2CCN(c3ccccc3)CC2)S/C1=C/c1cccs1	i	102	0	.
C[C@@H]1CN([C@H](C)CO)C(=O)c2cc(C3=CCCC3)cnc2O[C@@H]1CN(C)C(=O)CN1CCOCC1	.	.	0	.
CCCNC(=O)Nc1ccc2c(c1)C(=O)N(C)[C@@H]1CC[C@@H](CC(=O)NCc3ccccc3)O[C@@H]1CO2	.	.	0	.
CC(C)NC(=O)N(C)C[C@@H]1Oc2cc(C#C[C@@H](C)O)ccc2S(=O)(=O)N([C@@H](C)CO)C[C@@H]1C	.	.	-1	.
Cc1noc(C)c1S(=O)(=O)N(C)C[C@@H]1OCCCC[C@@H](C)Oc2ccc(NS(=O)(=O)c3cccs3)cc2C(=O)N([C@H](C)CO)C[C@H]1C	.	.	0	.
SMILES	Myeloid diff MLP	ABCB6 inh MLPCN	XiGFP reactiv	ABCB6 inh CP1	others
CN1CCN(c2nc3ccccc3nc2C(C#N)C(=O)OC2CCCCC2)CC1 (stereo not given)	i	65*	.	99
O=C(Nc1ccc(F)cc1)c1sccc1SCc1cccc(C(F)(F)F)c1	i	99	.	.
O=C(CCN1CCCCC1)N[C@H]1CC[C@@H](CCNS(=O)(=O)c2ccc(F)cc2)O[C@H]1CO	.	.	0	.
O=C(NCC[C@@H]1CC[C@H](NS(=O)(=O)c2cccc(F)c2)[C@H](CO)O1)C1CC1	.	.	0	.
O=C(C1CCN(S(=O)(=O)c2c(Cl)cccc2Cl)CC1)N1CCCCCCC1	i	72*	2	99
CC(CN1CCCC1)OC(=O)COc1ccccc1 (stereo not given)	i	72*	.	99
Cc1ccccc1-c1cnc2c(c1)C(=O)N([C@@H](C)CO)C[C@@H](C)[C@@H](CN(C)C(=O)c1ccncc1)O2	.	.	1	.
CC(=O)c1sc2nc(-c3cccs3)ccc2c1N	i	108	.	.
Cc1ccccc1S(=O)(=O)N[C@@H]1CC[C@@H](CCn2cc(-c3ccc(F)cc3)nn2)O[C@@H]1CO	.	.	1	.
CC1CC(C)CN(C(=O)COC(=O)c2cccc(S(=O)(=O)N(C)c3ccccc3)c2)C1 (stereo not given)	i	96	0	.
O=C(O)c1ccc(CSCc2ccco2)cc1	i	74*	.	99
O=[N+]([O-])c1cccc(COc2ncnc3cc([N+](=O)[O-])ccc23)c1	i	10*	0	96
Cc1ccc(S(=O)(=O)/N=C(\N)Nc2nc(C)c3ccc(C)cc3n2)cc1	i	95	.	.
COc1ccc(-c2cc(C(=O)Nc3ccc(OC)c(OC)c3)[nH]n2)c(C)c1	i	70*	0	98
Fc1ccccc1OCCCN1CCOCC1	i	74*	.	99
CCCNC(=O)Cn1cnc2sc(C(=O)Nc3cc(OC)c(OC)c(OC)c3)c(C)c2c1=O	i	101	.	97
O=C1c2cccc3cccc(c23)C(=O)N1CCN1CCN(CC(O)COCc2ccc(Cl)cc2)CC1 (stereo not given)	i	99	1	.
COc1ccc(N)c2c1C(=O)c1ccccc1C2=O	i	98	.	.
O=C(c1ccco1)N1CCC(c2nc3c(nnn3Cc3ccccc3Cl)c(=O)[nH]2)CC1	i	97	0	96
CO[C@H]1CN(C)C(=O)c2cc(NC(=O)CC(F)(F)F)ccc2OC[C@@H](C)N(C(C)=O)C[C@H]1C	.	.	0	.
COc1ccc(Cl)cc1C(=O)NCC(c1ccco1)N1CCCC1 (stereo not given)	i	99	.	.
CCC(C)(C)n1nnnc1C(c1cc2cccc(C)c2[nH]c1=O)N1CCCC1 (stereo not given)	i	100	.	.
Cc1ccc(S(=O)(=O)N2[C@H](c3ccccc3)CC(=O)[C@@H]3CN(S(=O)(=O)c4ccccc4)[C@H](c4ccccc4)C[C@@H]32)cc1	i	100	0	.
CCNC(=S)NNC(=O)c1csc(C)c1	i	104	0	.
CN(C)S(=O)(=O)c1ccc(C(=O)NCCC(=O)N2CCCC2)cc1	i	70*	0	101
CC(=O)Nc1cccc(NC(=O)c2sc3ncn(CC(=O)N4CCCCC4)c(=O)c3c2C)c1	i	101	.	99
C[C@H]1CN([C@@H](C)CO)C(=O)c2cccc(NC(=O)C3CCOCC3)c2O[C@H]1CN(C)Cc1ccc(C(F)(F)F)cc1	.	.	0	.
